ChEMBL document CHEMBL1128245, “Dual-acting thromboxane receptor antagonist/synthase inhibitors: synthesis and biological properties of [2-substituted-4-(3-pyridyl)-1,3-dioxan-5-yl] alkenoic acids” (J Med Chem, 1995)
pIC50: −log10 of the molar value.

What was measured:
Canis familiaris [1] = assay: Ex vivo TXA2 ([…]) antagonist activity was determined for U-46,619 induced aggregation (dose ratio) after 24 hr of oral dosing (10 mg/kg) in the dog; assay type: functional, Canis lupus familiaris
In short: (§1)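 Dogs (n = 4) dosed orally, blood sampled at 2, 5, 8 and 24 h. Platelet-rich plasma aggregated with U46619 plus a predetermined threshold ADP concentration (about 0.4–1.2 × 10^-6 M), compared before vs after dosing to give a U46619 dose ratio. ">" marks the maximum achievable ratio at top U46619 (1 × 10^-4 M).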

Canis familiaris [2] = assay: Ex vivo TXA2 ([…]) antagonist activity was determined for U-46,619 induced aggregation (dose ratio) after 2 hr of oral dosing (3 mg/kg) in the dog; assay type: functional, Canis lupus familiaris; in short: as §1
Canis familiaris [3] = assay: Ex vivo TXA2 ([…]) antagonist activity was determined for U-46,619 induced aggregation (dose ratio) after 5 hr of oral dosing (1 mg/kg) in the dog; assay type: functional, Canis lupus familiaris; in short: as §1
Rattus norvegicus [4] = assay: Ex vivo […] (TXA2 synthase) inhibitory activity after 3 hr of oral dosing (1 mg/kg) in the rat; assay type: functional
In short: (§2)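 Rats (n = 6) gavaged, anesthetized, aortic blood taken at 1, 3 or 5 h after dosing. A blood aliquot was challenged with collagen and TXB2 measured by radioimmunoassay; expressed as % inhibition of TXA2 synthase (±SEM).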

Rattus norvegicus [5] = assay: Ex vivo […] (TXA2 synthase) inhibitory activity after 1 hr of oral dosing (10 mg/kg) in the rat; assay type: functional; in short: as §2
Rattus norvegicus [6] = assay: Ex vivo […] (TXA2 synthase) inhibitory activity after 1 hr of oral dosing (1 mg/kg) in the rat; assay type: functional; in short: as §2
Rattus norvegicus [7] = assay: Ex vivo TXA2 ([…]) antagonist activity was determined for U-46,619 induced aggregation (dose ratio) after 3 hr of oral dosing (5 mg/kg) in the rat; assay type: functional
In short: (§3)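 Conscious rats (n = 6) dosed by oral gavage, then anesthetized and bled from the abdominal aorta at 1, 3 or 5 h. Platelet-rich plasma aggregated with U46619 before and after dosing to give a U46619 dose ratio. ">" values mark the maximum dose ratio achievable at the top U46619 concentration (1 × 10^-4 M).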

Rattus norvegicus [8] = assay: Ex vivo TXA2 ([…]) antagonist activity was determined for U-46,619 induced aggregation (dose ratio) after 5 hr of oral dosing (10 mg/kg) in the rat; assay type: functional; in short: as §3
Rattus norvegicus [9] = assay: Ex vivo TXA2 ([…]) antagonist activity was determined for U-46,619 induced aggregation (dose ratio) after 5 hr of oral dosing (1 mg/kg) in the rat; assay type: functional; in short: as §3
Rattus norvegicus [10] = assay: Ex vivo TXA2 ([…]) antagonist activity was determined for U-46,619 induced aggregation (dose ratio) after 5 hr of oral dosing (3 mg/kg) in the rat; assay type: functional; in short: as §3
Thromboxane-A synthase = target: T1, Thromboxane-A synthase (Homo sapiens, UniProt P24557); assay: In vitro Inhibition of thromboxane synthase from human blood platelet microsomes
T1 sequence (P24557 whole entry): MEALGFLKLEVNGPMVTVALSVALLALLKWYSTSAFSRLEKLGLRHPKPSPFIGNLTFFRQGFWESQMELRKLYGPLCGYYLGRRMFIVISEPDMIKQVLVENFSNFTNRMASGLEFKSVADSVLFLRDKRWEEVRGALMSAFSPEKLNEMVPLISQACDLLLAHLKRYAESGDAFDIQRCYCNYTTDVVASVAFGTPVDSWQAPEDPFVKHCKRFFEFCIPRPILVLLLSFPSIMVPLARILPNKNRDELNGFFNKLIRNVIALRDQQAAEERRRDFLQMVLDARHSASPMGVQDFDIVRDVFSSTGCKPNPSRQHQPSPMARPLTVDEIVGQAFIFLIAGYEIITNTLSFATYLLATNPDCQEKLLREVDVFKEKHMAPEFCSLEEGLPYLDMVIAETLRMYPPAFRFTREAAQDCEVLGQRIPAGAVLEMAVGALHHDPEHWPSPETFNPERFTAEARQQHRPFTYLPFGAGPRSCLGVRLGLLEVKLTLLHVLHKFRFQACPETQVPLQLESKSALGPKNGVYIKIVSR
In short: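 Human blood platelet microsomes incubated with [1-14C]arachidonic acid with or without inhibitor. Conversion to labeled thromboxane B2 quantified radiochromatographically. n = 2.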

Cc1ccc(OC(C)(C)C2OCC(C/C=C\CCC(=O)O)C(c3cccnc3)O2)c([N+](=O)[O-])c1 (stereo in doubt; 7x)
Antagonist activity (Canis familiaris [1]): >522 | Antagonist activity (Canis familiaris [2]): >321 | Antagonist activity (Canis familiaris [3]): >506 | Inhibition (Rattus norvegicus [4]): 38.8% | Inhibition (Rattus norvegicus [5]): 95.6% | Inhibition (Rattus norvegicus [6]): 61.8% | Antagonist activity (Rattus norvegicus [7]): >59 | Antagonist activity (Rattus norvegicus [8]): >92 | Antagonist activity (Rattus norvegicus [9]): >9 | Antagonist activity (Rattus norvegicus [10]): >21 | pIC50 (Thromboxane-A synthase): 7.72
